Calls of active or inactive are those of the source. The rule behind the calls is not given here.

A short description of data set [1]: […] peak time for H2S release in pH 7.4 PBS buffer containing 10% THF incubated for 2 hrs at room temperature in presence of cysteine by methylene blue based UV-Vis spectrometry. In kind it is physicochemical. To be noted: pH 7.4, 2 h. The method in brief: (§1)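 Donor (30 mM THF stock; 0.1 mM final) was added to PBS (pH 7.4, 50 mM)/THF 9:1 containing the stated thiol, at room temperature for 2 h. 1.0 mL aliquots were taken periodically into methylene blue cocktail (zinc acetate, N,N-dimethyl-p-phenylenediamine in HCl, FeCl3 in HCl) and reacted 15 min. Absorbance was read at 670 nm and H2S quantified against a Na2S calibration curve; peak concentration and peak time were recorded.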

Data set [2] in a line: […] peak time for H2S release in pH 7.4 PBS buffer containing 10% THF incubated for 2 hrs at room temperature in presence of 1 mM GSH by methylene blue based UV-Vis spectrometry. The format is physicochemical. The settings on record: pH 7.4, 2 h. An outline of the steps: as §1
Data set [3] is described as follows: GSH-induced H2S release assessed as peak H2S level in pH 7.4 PBS buffer containing 10% THF incubated for 2 hrs at room temperature in presence of cysteine by methylene blue based UV-Vis spectrometry. The format is physicochemical. The settings on record: pH 7.4, 2 h. The method in brief:
as §1

Data set [4] is described as follows: GSH-induced H2S release assessed as peak H2S level in pH 7.4 PBS buffer containing 10% THF incubated for 2 hrs at room temperature in presence of 1 mM GSH by methylene blue based UV-Vis spectrometry. The format is physicochemical. The settings on record: pH 7.4, 2 h. The method in brief: as §1
Data set [5] concerns H9c2. Put plainly: Cytoprotective activity against H2O2-induced cell damage in rat H9c2 cells at 160 uM incubated for 1 hr before H2O2 challenge for 5 hrs by CCK8 assay. The format is functional, cell-based. The method in brief: (§2)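 H9c2 cells (high-glucose DMEM, 10% FBS, 37 °C, 5% CO2) were preincubated 1 h with test agent, washed with PBS, then exposed to H2O2 (400 μM) for 5 h. Viability was read by CCK-8 (1:10 dilution, 3 h at 37 °C, absorbance 450 nm). The mean OD of 4 wells was expressed as % of control. Experiments were done in triplicate.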
For orientation: Tetrazolium assays rely on reduction of a dye to a coloured formazan, in cell work by metabolically active cells.

Data set [6] concerns H9c2. Briefly: Cytotoxicity against rat H9c2 cells assessed as reduction in cell viability at <40 uM incubated for 1 hr by CCK8 assay. The format is cell-based. The settings on record: h9c2, 1 h. An outline of the steps: (§3)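 H9c2 cells (high-glucose DMEM, 10% FBS, 37 °C, 5% CO2) were exposed 1 h to donor over 20–160 μM, either alone or with 480 μM cysteine, then washed twice with PBS. Viability was measured by CCK-8 (1:10 dilution, 3 h at 37 °C, absorbance 450 nm). The mean OD of 4 wells was expressed as % of control, in triplicate.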

Data set [7] relates to H9c2. Put plainly: Cytotoxicity against rat H9c2 cells assessed as reduction in cell viability at >80 uM incubated for 1 hr by CCK8 assay. The settings on record: h9c2, 1 h. In kind it is cell-based. An outline of the steps:
as §3

In data set [8] the test system is H9c2. Put plainly: Cytotoxicity against rat H9c2 cells assessed as reduction in cell viability at 160 uM in presence of 480 uM cysteine incubated for 1 hr by CCK8 assay. The format is cell-based. The settings on record: h9c2, 1 h. The method in brief:
as §3

For data set [9], the system named is H9c2. Briefly: Cytoprotective activity against H2O2-induced cell damage in rat H9c2 cells at 160 uM pre-incubated for 1 hr before H2O2 challenge for 5 hrs in presence of 480 uM cysteine by LDH release assay. The format is functional, cell-based. An outline of the steps:
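H9c2 cells at about 70% confluence were preconditioned 1 h with donor plus cysteine (480 μM), then treated with H2O2 (400 μM) for 5 h. Extracellular LDH was measured in supernatant; intracellular LDH in lysate made with 2% Triton X-100 in DMEM. Kit reaction ran 10 min at room temperature, read at 490/600 nm. % release = extracellular/(extracellular+intracellular). Run 4 times.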

For data set [10], the system named is H9c2. Briefly: Cytoprotective activity against H2O2-induced cell damage in rat H9c2 cells assessed as reduction in mitochondrial membrane potential loss at 160 uM pre-incubated for 1 hr before H2O2 challenge for 5 hrs in presence of 480 uM cysteine by Rh123 dye based fluorescent microscopy. The format is functional. The method in brief: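 H9c2 cells were grown in high-glucose DMEM with 10% FBS at 37 °C, 5% CO2. They were pretreated 1 h with donor plus cysteine (480 μM), then given H2O2 (400 μM) for 5 h. Rh123 (10 mg/L) was added for 15 min at 37 °C. Fluorescence microscopy gave mean Rh123 intensity from four random fields.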

For data set [11], the system named is H9c2. Put plainly: Cytoprotective activity against H2O2-induced cell damage in rat H9c2 cells at 480 uM incubated for 1 hr before H2O2 challenge for 5 hrs by CCK8 assay. In kind it is functional, cell-based. The method in brief: as §2

Consider `O=C(NSC(=O)c1ccccc1)c1ccc(F)cc1`, for which the Time is 55 min in [1] and 65 min in data set [2]. In addition, the Activity amounted to 38.5 µM in [3] and 43.3 µM in [4].

On to `O=C(NSC(=O)C1CCCC1)c1ccccc1`, for which the Time amounted to 60 min in data set [1] and 65 min in data set [2]. Further, the Activity in data set [3] turned out to be 40.9 µM; in data set [4] it was 49.9 µM.

As for `CC(C(=O)SNC(=O)c1ccccc1)c1ccccc1` (configuration not stated), the Time worked out at 60 min in data set [1] and 70 min in [2]. Further, the figures for the Activity in data set [3] and in data set [4] were 48.2 µM and 55.6 µM, respectively.

With `O=C(NSC(=O)c1cccc(Cl)c1)c1ccccc1`, the Time is 50 min in data set [1] and 60 min in data set [2]. For the same compound, the Activity in [3] is 49.4 µM; in [4], 31.3 µM.

In the case of `CC(=O)Oc1ccccc1C(=O)NSC(=O)c1ccccc1`, the Time in data set [1] and in [2] was 60 min throughout. Besides, the figures for the Activity in data set [3] and in [4] were 35.1 µM and 44.5 µM, respectively.

In the case of `Cc1cccc(C(=O)SNC(=O)c2ccccc2)c1`, the figures for the Time in data set [1] and in [2] were 55 min and 65 min, respectively. Further, the figures for the Activity in data set [3] and in [4] were 49.3 µM and 39.3 µM, respectively.

Take `O=C(N[C@@H](CS)C(=O)O)c1ccccc1`: in data set [5], the outcome was inactive.

On to `COc1ccccc1C(=O)SNC(=O)c1ccccc1`, for which the Time in data set [1] amounted to 60 min; in data set [2], 80 min. Moreover, the Activity in data set [3] stood at 29 µM; in data set [4], 34 µM.

In the case of `Cc1ccccc1C(=O)NSC(=O)c1ccccc1`, the values for the Time in data set [1] and in data set [2] were 55 min and 65 min, respectively. Further, the Activity in data set [3] stood at 51.4 µM; in [4], 57.6 µM.

On to `O=C(NSC(=O)c1ccccc1)Nc1ccc(Cl)cc1`, for which the Time in data set [1] came to 110 min; in data set [2], 120 min. The Activity in [3] was found to be 10.7 µM; in data set [4], 20.9 µM.

As for `Cc1ccc(C(=O)SNC(=O)c2ccccc2)cc1`, the Time in [1] and in data set [2] was 60 min in each case. Further, the Activity was found to be 45.4 µM in data set [3] and 39.8 µM in data set [4].

Regarding `CC(=O)NSC(=O)c1ccccc1`, the Time is 45 min in [1] and 50 min in data set [2]. Moreover, the Activity turned out to be 46.4 µM in data set [3] and 58.3 µM in data set [4].

As for `NC(=O)c1ccccc1`, the outcome in [5] was inactive.

In the case of `CC(=O)SNC(=O)c1ccccc1`, the Time in data set [1] was determined as 60 min; in [2], 70 min. The results for the Activity in data set [3] and in data set [4] were 48.4 µM and 63.1 µM, respectively.

As for `COc1ccc(C(=O)SNC(=O)Nc2ccccc2)cc1`, the Time in data set [1] was determined as 105 min; in [2] it was 120 min. The figures for the Activity in data set [3] and in data set [4] were 14.1 µM and 26.4 µM, respectively.

With `O=C(Cc1ccccc1)SNC(=O)c1ccccc1`, the Time in data set [1] is 50 min; in data set [2], 60 min. Further, the Activity in data set [3] is 33.4 µM; in data set [4], 47.5 µM.

Consider `O=C(NSC(=O)c1ccccc1)Nc1ccccc1`, for which the Time came to 95 min in data set [1] and 110 min in [2]. In addition, the Activity in data set [3] worked out at 21.5 µM; in data set [4], 29.9 µM.

For the compound `CCC(=O)NSC(=O)c1ccccc1`, the Time in [1] was determined as 55 min; in [2], 60 min. Besides, the Activity in data set [3] was 44.1 µM; in data set [4], 54.1 µM.

As to `O=C(NSC(=O)C1CCCCC1)c1ccccc1`, the Time amounted to 65 min in data set [1] and 80 min in data set [2]. For the same compound, the Activity in data set [3] turned out to be 48.1 µM; in [4], 68.2 µM.

In the case of `Cc1ccc(NC(=O)NSC(=O)c2ccccc2)cc1`, the results for the Time in data set [1] and in [2] were 90 min and 130 min, respectively. For the same compound, the Activity in data set [3] was 21.8 µM; in [4], 27.4 µM.

Regarding `O=C(NSC(=O)c1ccc(C(F)(F)F)cc1)c1ccccc1`, the Time in data set [1] is on record as 45 min; in data set [2], 60 min. The Activity in data set [3] amounted to 48.3 µM; in data set [4], 28.1 µM.

In the case of `CC(C)(C)C(=O)SNC(=O)c1ccccc1`, the results for the Time in data set [1] and in [2] were 80 min and 90 min, respectively. The Activity was found to be 37.5 µM in data set [3] and 48.1 µM in data set [4].

Turning to `O=C(NSC(=O)c1ccc(Cl)cc1)Nc1ccccc1`, the Time was 95 min in data set [1] and 120 min in data set [2]. The Activity in [3] was found to be 18.2 µM; in data set [4] it was 24.9 µM.

Turning to `COc1cccc(C(=O)SNC(=O)c2ccccc2)c1`, the results for the Time in [1] and in [2] were 55 min and 80 min, respectively. Moreover, the Activity in [3] turned out to be 47 µM; in data set [4], 39.5 µM.

As to `COc1ccc(C(=O)SNC(=O)c2ccccc2)cc1`, the Time is on record as 60 min in [1] and 65 min in data set [2]. Moreover, the Activity is 41.8 µM in [3]; 46.8 µM in [4]; “Non-toxic” in data set [6]; “Toxic” in [7]; “Non-toxic” in [8]. The result in data set [9] and in data set [10] was Active.

Take `Cc1ccccc1C(=O)SNC(=O)c1ccccc1`: the figures for the Time in [1] and in data set [2] were 60 min and 70 min, respectively. In addition, the Activity in data set [3] came out at 29.4 µM; in data set [4], 19.8 µM.

In the case of `Cc1ccc(C(=O)SNC(=O)Nc2ccccc2)cc1`, the figures for the Time in [1] and in [2] were 105 min and 130 min, respectively. Also, the values for the Activity in data set [3] and in [4] were 16.5 µM and 20 µM, respectively.

Take `N[C@@H](CS)C(=O)O`: the result in [11] was inactive.

Regarding `CC(C)C(=O)SNC(=O)c1ccccc1`, the figures for the Time in [1] and in [2] were 65 min and 70 min, respectively. In addition, the Activity is 40.7 µM in [3] and 58.4 µM in data set [4].

Consider `O=C(NSC(=O)c1ccccc1)c1cccc(Cl)c1`, for which the results for the Time in data set [1] and in data set [2] were 60 min and 70 min, respectively. Also, the Activity in [3] worked out at 25.2 µM; in data set [4] it was 29.9 µM.

With `COC(=O)c1ccc(C(=O)SNC(=O)c2ccccc2)cc1`, the Time in data set [1] was determined as 50 min; in data set [2] it was 55 min. Also, the Activity in data set [3] was 38.8 µM; in data set [4], 36 µM.

In the case of `O=C(NSC(=O)c1ccc(F)cc1)Nc1ccccc1`, the Time in data set [1] turned out to be 75 min; in data set [2] it was 90 min. The Activity in [3] was found to be 18.8 µM; in [4], 18.5 µM.

As to `CN(C)c1ccc(C(=O)SNC(=O)c2ccccc2)cc1`, the Time is recorded as 65 min in [1] and 80 min in data set [2]. Also, the Activity is 19.5 µM in data set [3] and 7.6 µM in data set [4].

As for `CCCC(=O)NSC(=O)c1ccccc1`, the Time in [1] and in data set [2] was 60 min each time. The Activity in data set [3] worked out at 45.9 µM; in data set [4], 58.3 µM.

For the origin of these results see ChEMBL document CHEMBL3612036, “Design, Synthesis, and Cardioprotective Effects of N-Mercapto-Based Hydrogen Sulfide Donors” (J Med Chem, 2015).
